Compounds with a hit are over-represented: about 4.5% of the library has one in this group of screens.
MrgX1 antagonist = antagonists of human MrgX1 receptor; Q96LB2; MRGX1-HEK293 calcium flux, Fluo-4, BAM8-22 antagonism; hits give low values; B-score at 10 µM; hit rate 1.3% among 310,000;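 active = calcium-response B-score plate-corrected more than 3 library SD below zero, starting fluorescence within 5 deviations, no agonist response on first addition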;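 also: peak minus trough fluorescence over baseline after final BAM8-22 challenge near maximal dose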
Target sequence (Q96LB2 whole entry, looked up): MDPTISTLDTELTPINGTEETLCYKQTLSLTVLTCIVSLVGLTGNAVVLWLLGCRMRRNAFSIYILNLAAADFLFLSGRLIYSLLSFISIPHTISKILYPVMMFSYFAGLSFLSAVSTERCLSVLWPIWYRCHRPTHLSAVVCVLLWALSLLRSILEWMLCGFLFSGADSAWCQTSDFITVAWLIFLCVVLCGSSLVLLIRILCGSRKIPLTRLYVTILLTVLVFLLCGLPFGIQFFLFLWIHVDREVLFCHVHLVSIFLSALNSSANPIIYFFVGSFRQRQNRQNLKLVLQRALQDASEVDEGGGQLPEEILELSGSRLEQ
MrgX1 PAM = allosterically activates human MrgX1 receptor signaling | hit rate 0.63% among 310,000 | MrgX1-HEK293, Fluo-4 calcium flux, FDSS; hits give high values | B-score at 10 µM | AID 588675;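 active = plate-corrected calcium response at least 3 library SD above typical, normal starting fluorescence, not activating the receptor alone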;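 also: compound read alongside a low EC10 to EC30 dose of BAM8-22 agonist; peak minus trough fluorescence over baseline measured at the second addition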
RGS4 act = RGS4 potentiation or activation. HEK293 M3R/inducible RGS4, carbachol calcium flux Fluo4; hits give low values. B-score at 10 µM. hit rate 0.92% among 310,000. AID 463111;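 active = B-score of the integrated calcium signal more than 4 SD below the library mean, with starting fluorescence not abnormally high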;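 also: negative B-score means reduced calcium response which marks RGS4 activation or potentiation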
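test system = HEK293 cells with stable M3R and inducible RGS4 | schedule = recording 10 s baseline at 1 Hz, 100 s post-agonist | technique = Fluo4-AM (2 µM) calcium-flux fluorescence, kinetic read | measure = Agonist-evoked peak-minus-minimum fluorescence over baseline, integrated ratio, B score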
PHOSPHO1 inh = blocks human PHOSPHO1 phosphatase activity; Q8TCT1; recombinant PHOSPHO1, absorbance phosphatase assay; inhibition, % at 13.3 µM; hit rate 1.1% among 290,000; AID 1565; in the data active = inhibition above about 60%
MrgX1 ag = human MrgX1 receptor agonism, primary screen | hit rate 0.44% among 310,000 | MrgX1-HEK293 cells, Fluo-4 calcium fluorescence, agonist mode; hits give high values | Q96LB2 | B-score at 10 µM;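 active = calcium response B-score plate-corrected fluorescence ratio at least 3 library SD, with starting fluorescence B-score inside 5 SD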
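System – MrgX1-expressing HEK293 cells · Incubation – cells plated overnight, dye loaded 0.5 h 37 °C, 0.5 h room temperature · Technique – kinetic Fluo-4 NW fluorescence of intracellular calcium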
RGS4 inh = inhibitors of human RGS4 | P49798 | HEK293 M3R/RGS4 inducible, Fluo-4 calcium flux; hits give high values; triggered by carbachol at its EC20 | B-score at 10 µM | hit rate 0.45% among 310,000;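 active = B-score, a plate-corrected calcium signal, over three deviations above library mean, with baseline fluorescence within five deviations of library mean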;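 also: RGS4 expression induced by doxycycline in cells with stable M3 receptor; B-score is computed from the integrated fluorescence ratio over baseline after carbachol; higher B-score means a larger calcium signal and so more RGS4 inhibition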
Target sequence (P49798 whole entry, looked up): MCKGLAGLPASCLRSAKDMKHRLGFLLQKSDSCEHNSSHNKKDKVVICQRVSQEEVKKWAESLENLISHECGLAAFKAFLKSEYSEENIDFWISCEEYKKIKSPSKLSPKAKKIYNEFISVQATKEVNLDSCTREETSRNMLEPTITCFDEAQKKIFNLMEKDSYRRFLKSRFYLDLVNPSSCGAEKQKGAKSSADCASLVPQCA
An asterisk follows results filed as active; i = inactive; . = no result given.

SMILES	MrgX1 antagonist	MrgX1 PAM	RGS4 act	PHOSPHO1 inh	MrgX1 ag	RGS4 inh
CCOc1ccc(C2C(C#N)=C(N)SC(N)=C2C#N)cc1OCC	i	i	i	-12	i	i
CCOC(=O)/C(=N\Nc1ccc(OC)cc1)c1csc(Nc2ccccc2)n1	i	i	i	90*	i	i
Cc1cccc(N2CCN(C(=O)c3ccc(-n4cncn4)c([N+](=O)[O-])c3)CC2)c1C	-4.9*	i	i	43	i	i
O=[N+]([O-])c1ccc(N/N=C\c2cccn2-c2ccccc2)nc1	i	8*	i	23	i	i
CCOc1ccc(C=O)cc1CN1CCCCC1	-5.8*	i	i	10	i	i
Cc1ccc(S(=O)(=O)N2CCN(C(=O)COC(=O)/C=C/c3ccccc3[N+](=O)[O-])CC2)c(C)c1	i	i	i	.	i	i
O=C(/C=C/c1cccc(F)c1)Nc1nccs1	-6.3*	i	i	11	i	i
Cc1onc(-c2ccccc2)c1C(O)c1ccc(F)cc1 (stereo not drawn)	i	i	i	37	i	i
COc1ccc(-c2ccc(C(=O)O)o2)c([N+](=O)[O-])c1	i	i	i	29	i	i
Oc1ccc(-c2cn3c(n2)SCC3)cc1O	i	i	i	80*	i	i
Cc1ccccc1NC(=O)CCCN1C(=O)C2CC=CCC2C1=O (stereo not drawn)	i	i	i	53	i	i
N#CCC(N)=C(C#N)C#N	-7.2*	i	i	8	i	i
O=S(=O)(c1ccccc1F)N1CCN(CCc2ccccc2)CC1	i	i	i	19	i	i
CCn1c(CC(=O)Nc2ccc(C)cc2)nnc1SCC(=O)N1CCOCC1	i	i	i	63*	i	i
CCOC(=O)CSc1nc2cc(OC)ccc2cc1C#N	i	i	i	-16	i	i
CCc1sc(C(=O)Nc2ccc(F)cc2C)cc1C	i	i	i	-6	i	i
NCCNC(=O)Cc1cccc(NC(=O)Cc2ccc(Nc3ncnc4c3ncn4[C@@H]3O[C@H](CO)[C@@H](O)[C@H]3O)cc2)c1	i	8.2*	i	13	i	i
Cc1ccc(-c2n[nH]c(=S)n2C)cc1	.	.	i	94*	.	i
Cc1csc2cc(-c3cccc([N+](=O)[O-])c3)c(-c3cccc([N+](=O)[O-])c3)c[n+]12	i	i	i	5	i	i
C/C(=N/N1CCN(Cc2cccc3ccccc23)CC1)c1ccco1	i	i	i	-5	i	i
CCc1ccccc1N1CSC2=C(C#N)C(c3ccccc3F)CC(=O)N2C1 (stereo not drawn)	i	i	i	61*	i	i
O=C(COC(=O)/C=C/c1ccccc1[N+](=O)[O-])NCC(F)(F)F	-4.9*	i	i	-8	i	i
Cc1ccc(-c2csc(NC(=O)c3ccc(C)o3)n2)cc1	i	i	i	-3	i	i
CCN(Cc1ccccc1)S(=O)(=O)c1ccc(C(=O)N(CCCN(C)C)c2nc3c(C)c(C)ccc3s2)cc1	-6.7*	i	i	.	i	i
COc1ccc(CC(=O)Nc2cccc(-c3csc(C)n3)c2)cc1	i	i	i	12	i	i
SMILES	MrgX1 antagonist	MrgX1 PAM	RGS4 act	PHOSPHO1 inh	MrgX1 ag	RGS4 inh
Cn1c(COc2ccc(F)cc2)nnc1SCC(=O)NC1CC1	i	i	i	41	i	i
Cc1ccc(-c2nnn(CC(=O)N(CCCO)C(C(=O)NC3CCCC3)c3ccc(F)cc3)n2)o1 (stereo not drawn)	i	i	i	51	i	i
COc1ccc2[nH]c(CN3CCC(CO)(CCOc4ccccc4)CC3)c(C)c2c1	i	i	i	19	i	i
Cc1nc(N/N=C/c2ccc(O)cc2O)cc(N2CCOCC2)n1	i	i	-7.6*	34	i	i
COc1ccc(C(CNC(=O)c2cccc(S(=O)(=O)Nc3ccc(C)cc3)c2)N2CCOCC2)cc1 (stereo not drawn)	i	i	i	.	i	i
O=C1N2CCCc3cccc(c32)C12Nc1ccccc1S2 (stereo not drawn)	.	.	i	10	.	i
CN(C)CCCN(C(=O)c1ccc(C(=O)c2ccccc2)cc1)c1nc2cc3c(cc2s1)OCCO3	i	i	-8.8*	-64	i	i
c1ccc(Cc2nnc3sc(-c4ccncc4)nn23)cc1	i	i	i	80*	i	i
Cc1cc(=O)n2nc(N3CCCC(C(=O)N4CCOCC4)C3)sc2n1 (stereo not drawn)	i	i	.	11	i	.
COc1ccc(C2CC(c3ccc(Cl)cc3Cl)Nc3nc(N)nn32)cc1 (stereo not drawn)	i	i	i	70*	i	i
O=C(Cc1c(O)c2ccccc2[nH]c1=O)NC1CCCCCC1	i	i	i	6	i	i
COc1ccc(C(=O)c2coc(-c3ccccc3C(=O)O)c2C(=O)O)cc1	i	i	i	-3	i	i
CS(=O)(=O)N(CC(=O)N1CCCCC1)c1cccc(F)c1	i	i	i	41	i	i
CN(C)C(=S)SCC(=O)Nc1cccc(C(F)(F)F)c1	i	i	i	67*	i	i
COc1cccc(OCC(=O)O/N=C(\N)c2ccncc2)c1	i	i	i	36	i	i
O=[N+]([O-])c1cc([N+](=O)[O-])c(Oc2cccc(Cl)c2Cl)cc1NN1CCCCC1	i	i	-8.2*	-7	i	i
COc1cc(/C=C2/C(=N)N3N=C(CC(=O)N4CCOCC4)SC3=NC2=O)ccc1OCc1ccc(F)cc1	i	16*	i	-11	i	i
COc1cc(OC)c(C2N(C)c3ccccc3N2C)cc1OC	i	i	i	-14	i	i
O=C(C[n+]1cc(Br)cc2ccccc21)c1ccc(Cl)cc1	i	7.4*	i	23	i	i
COc1ccc(C(CNC(=O)C(C)(C)Oc2ccc(Cl)cc2)N2CCCCC2)cc1 (stereo not drawn)	i	i	i	27	i	i
N#CC1(NC(=O)CN2C(=O)c3ccc([N+](=O)[O-])cc3C2=O)CCCCC1	i	i	i	.	i	i
COc1ccc(Cl)cc1NC(=O)CN(C)C(=O)c1ccc(N2CCCCCC2)c([N+](=O)[O-])c1	-6.6*	i	i	.	i	i
CC(C)=CCc1c(O)c(CC=C(C)C)c2c(c1O)C(=O)CC(c1ccc(O)cc1)O2 (stereo not drawn)	i	i	i	-4	i	i

High-throughput results deposited in PubChem by several laboratories.
